{"source": "ChEMBL document CHEMBL4118202", "about": "“Chiral analogues of (+)-cyclazosin as potent α1B-adrenoceptor selective antagonist” (Bioorg Med Chem, 2018)", "key": {"[1]": {"biological_target": "T1, Alpha-1D adrenergic receptor (Rattus norvegicus, UniProt P23944)", "T1 sequence (P23944 whole entry)": "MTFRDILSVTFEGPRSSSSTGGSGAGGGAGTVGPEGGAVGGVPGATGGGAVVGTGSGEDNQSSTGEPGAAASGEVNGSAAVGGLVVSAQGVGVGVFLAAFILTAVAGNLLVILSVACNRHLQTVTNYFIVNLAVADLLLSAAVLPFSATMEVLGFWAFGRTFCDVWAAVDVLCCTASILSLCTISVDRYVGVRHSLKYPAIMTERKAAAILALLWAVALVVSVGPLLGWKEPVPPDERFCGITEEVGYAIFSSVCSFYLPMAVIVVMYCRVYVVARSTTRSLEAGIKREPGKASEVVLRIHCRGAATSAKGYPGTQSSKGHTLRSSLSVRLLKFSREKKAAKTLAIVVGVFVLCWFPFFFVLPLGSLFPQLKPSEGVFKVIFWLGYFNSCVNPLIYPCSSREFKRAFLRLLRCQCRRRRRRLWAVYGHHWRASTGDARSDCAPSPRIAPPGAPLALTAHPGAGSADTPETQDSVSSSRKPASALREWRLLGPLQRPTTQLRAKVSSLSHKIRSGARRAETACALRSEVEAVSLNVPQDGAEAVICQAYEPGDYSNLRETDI", "assay": "Antagonist activity at alpha1D adrenergic receptor in Wistar rat thoracic aorta assessed as inhibition of noradrenaline-induced contraction measured after 30 mins in presence of cocaine hydrochloride and beta-adrenoceptor blocker propranolol hydrochloride", "assay_type": "functional", "conditions": "read-out: pA2 (converted)", "outline": "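Helical thoracic aorta strips, endothelium removed (checked by loss of acetylcholine relaxation), in Krebs at 1 g, equilibrated ≥2 h. Isometric cumulative noradrenaline curves at 1 h intervals; the second served as control, the third followed 30 min antagonist.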"}, "[2]": {"species_on_record": "Rattus norvegicus", "assay": "Selectivity ratio of compound effect for antagonism of alpha1D adrenergic receptor in Wistar rat thoracic aorta to compound effect for antagonism of alpha1A adrenergic receptor in Wistar rat prostatic rat vas deferens", "outline": "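Ratio taken as the antilog of the difference between rat tissue pA2 or pKB values for the two subtypes (vas deferens α1A, spleen α1B, aorta α1D organ-bath antagonism).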"}, "[3]": {"biological_target": "T2, Alpha-1A adrenergic receptor (Homo sapiens, UniProt P35348)", "T2 sequence (P35348 whole entry)": "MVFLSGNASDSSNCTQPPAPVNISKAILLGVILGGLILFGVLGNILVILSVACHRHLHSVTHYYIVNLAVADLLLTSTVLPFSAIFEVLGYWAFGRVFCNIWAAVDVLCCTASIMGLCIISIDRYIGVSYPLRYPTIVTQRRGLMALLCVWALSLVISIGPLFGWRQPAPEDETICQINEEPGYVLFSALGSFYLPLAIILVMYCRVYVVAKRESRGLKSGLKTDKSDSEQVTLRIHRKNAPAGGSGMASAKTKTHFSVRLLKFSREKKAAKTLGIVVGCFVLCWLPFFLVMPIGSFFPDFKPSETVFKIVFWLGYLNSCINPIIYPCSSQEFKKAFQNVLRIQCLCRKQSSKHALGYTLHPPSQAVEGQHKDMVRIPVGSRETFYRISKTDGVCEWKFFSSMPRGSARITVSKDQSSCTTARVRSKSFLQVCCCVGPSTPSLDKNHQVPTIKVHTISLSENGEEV", "assay": "Displacement of [3H]prazosin from human alpha1A adrenergic receptor expressed in CHO cell membranes after 30 mins by rapid filtration method", "outline": "(§1)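 Membranes (30 μg protein) from CHO cells stably transfected with the human α1a, α1b or α1d receptor. Incubated 30 min at 25 °C in 50 mM Tris-HCl pH 7.4 with 0.1–0.4 nM [3H]prazosin and competitor 1 pM–10 μM. Nonspecific binding defined by 10 μM phentolamine. Stopped by rapid filtration through PEI-treated filters. IC50 converted to Ki by Cheng-Prusoff; pKi from 2–3 experiments in triplicate.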"}, "[4]": {"biological_target": "T3, Alpha-1B adrenergic receptor (Homo sapiens, UniProt P35368)", "T3 sequence (P35368 whole entry)": "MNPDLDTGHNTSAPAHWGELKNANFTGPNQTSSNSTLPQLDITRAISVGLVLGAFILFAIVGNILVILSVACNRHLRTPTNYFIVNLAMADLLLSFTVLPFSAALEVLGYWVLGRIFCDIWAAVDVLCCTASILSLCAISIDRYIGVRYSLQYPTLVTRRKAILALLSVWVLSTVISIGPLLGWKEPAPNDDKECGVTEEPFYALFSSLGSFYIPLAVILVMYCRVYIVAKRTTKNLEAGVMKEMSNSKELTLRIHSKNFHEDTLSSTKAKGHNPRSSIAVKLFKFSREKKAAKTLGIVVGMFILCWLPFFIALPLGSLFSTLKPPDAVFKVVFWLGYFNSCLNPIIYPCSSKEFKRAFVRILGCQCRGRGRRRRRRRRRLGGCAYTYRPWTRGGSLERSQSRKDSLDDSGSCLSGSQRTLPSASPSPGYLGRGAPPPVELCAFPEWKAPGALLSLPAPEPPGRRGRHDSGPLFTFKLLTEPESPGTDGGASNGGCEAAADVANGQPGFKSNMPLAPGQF", "assay": "Displacement of [3H]prazosin from human alpha1B adrenergic receptor expressed in CHO cell membranes after 30 mins by rapid filtration method", "outline": "as §1"}, "[5]": {"species_on_record": "Homo sapiens", "assay": "Selectivity ratio of compound effect for displacement of [3H]prazosin from human alpha1B adrenergic receptor expressed in CHO cell membranes to compound effect for displacement of [3H]prazosin from human alpha1A adrenergic receptor expressed in CHO cell membranes", "outline": "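Ratio taken as the antilog of the difference between pKi values from [3H]prazosin displacement at human α1 subtypes expressed in CHO membranes.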"}, "[6]": {"biological_target": "T4, Alpha-1B adrenergic receptor (Rattus norvegicus) (UniProt P15823)", "T4 sequence (whole entry)": "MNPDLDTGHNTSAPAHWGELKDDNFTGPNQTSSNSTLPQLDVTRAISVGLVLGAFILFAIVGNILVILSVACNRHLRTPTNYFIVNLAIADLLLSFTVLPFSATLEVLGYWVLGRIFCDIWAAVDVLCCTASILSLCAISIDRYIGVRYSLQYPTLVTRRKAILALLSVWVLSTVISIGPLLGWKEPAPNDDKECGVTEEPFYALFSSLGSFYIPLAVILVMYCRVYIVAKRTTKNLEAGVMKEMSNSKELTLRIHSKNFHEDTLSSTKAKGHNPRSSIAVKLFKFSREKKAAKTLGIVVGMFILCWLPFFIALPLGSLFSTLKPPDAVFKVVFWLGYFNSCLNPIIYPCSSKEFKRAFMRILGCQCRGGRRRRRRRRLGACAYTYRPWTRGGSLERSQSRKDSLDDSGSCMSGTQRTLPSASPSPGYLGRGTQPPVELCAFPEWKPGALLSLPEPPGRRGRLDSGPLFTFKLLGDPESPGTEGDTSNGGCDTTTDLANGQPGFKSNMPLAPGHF", "assay": "Antagonist activity at alpha1B adrenergic receptor in Wistar rat spleen assessed as inhibition of phenylephrine-induced contraction incubated for 30 mins in presence of beta-adrenoceptor blocker propranolol hydrochloride", "assay_type": "functional", "outline": "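Spleen bisected longitudinally into strips in Krebs with propranolol 4 μM, held at 1 g and equilibrated 2 h. Two isometric cumulative phenylephrine curves, each followed by 30 min washing. Third curve after 30 min vehicle or antagonist. Potency as pA2 (Schild) or pKB at one concentration (van Rossum). Responses as % of control maximum; n ≥ 4.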"}}}
{"compound": "COc1cc2nc(N3CCN(C(=O)OCc4ccccc4)[C@@H]4CCCC[C@@H]43)nc(N)c2cc1OC", "values": [{"measurement": "Kb", "setting": "[1]", "value": 0.525, "unit": "nM"}, {"measurement": "Selectivity ratio", "setting": "[2]", "value": 31}, {"measurement": "Ki", "setting": "[3]", "value": 0.501, "unit": "nM"}, {"measurement": "Ki", "setting": "[4]", "value": 0.191, "unit": "nM"}, {"measurement": "Selectivity ratio", "setting": "[5]", "value": 3}]}
{"compound": "COc1cc2nc(N3CCN(C(=O)OCc4ccccc4)[C@H]4CCCC[C@H]43)nc(N)c2cc1OC", "values": [{"measurement": "pKb", "setting": "[6]", "value": 8.77}, {"measurement": "Kb", "setting": "[1]", "value": 240, "unit": "nM"}, {"measurement": "Selectivity ratio", "setting": "[2]", "value": 3}, {"measurement": "Ki", "setting": "[3]", "value": 5.5, "unit": "nM"}, {"measurement": "Ki", "setting": "[4]", "value": 0.38, "unit": "nM"}, {"measurement": "Selectivity ratio", "setting": "[5]", "value": 14}]}
{"compound": "CCCN(CCC)c1nc(N2CCN(C(=O)c3ccco3)[C@H]3CCCC[C@H]32)nc2cc(OC)c(OC)cc12", "values": [{"measurement": "pKb", "setting": "[6]", "value": 7.86}, {"measurement": "Selectivity ratio", "setting": "[2]", "value": 2}, {"measurement": "Ki", "setting": "[3]", "value": 22.4, "unit": "nM"}, {"measurement": "Ki", "setting": "[4]", "value": 0.302, "unit": "nM"}, {"measurement": "Selectivity ratio", "setting": "[5]", "value": 74}]}
{"compound": "CCCN(CCC)c1nc(N2CCN(C(=O)c3ccco3)[C@@H]3CCCC[C@@H]32)nc2cc(OC)c(OC)cc12", "values": [{"measurement": "pKb", "setting": "[6]", "value": 7.17}, {"measurement": "Kb", "setting": "[1]", "value": 58.9, "unit": "nM"}, {"measurement": "Selectivity ratio", "setting": "[2]", "value": 1}, {"measurement": "Ki", "setting": "[3]", "value": 1.86, "unit": "nM"}, {"measurement": "Ki", "setting": "[4]", "value": 0.129, "unit": "nM"}, {"measurement": "Selectivity ratio", "setting": "[5]", "value": 15}]}
{"compound": "CCCCCC(=O)N1CCN(c2nc(N)c3cc(OC)c(OC)cc3n2)[C@@H]2CCCC[C@@H]21", "values": [{"measurement": "pKb", "setting": "[6]", "value": 7.99}, {"measurement": "Kb", "setting": "[1]", "value": 155, "unit": "nM"}, {"measurement": "Selectivity ratio", "setting": "[2]", "value": 0.6}, {"measurement": "Ki", "setting": "[3]", "value": 5.75, "unit": "nM"}, {"measurement": "Ki", "setting": "[4]", "value": 0.912, "unit": "nM"}, {"measurement": "Selectivity ratio", "setting": "[5]", "value": 6}]}
{"compound": "COc1cc2nc(N3CCN(C(C)=O)[C@H]4CCCC[C@H]43)nc(N)c2cc1OC", "values": [{"measurement": "Kb", "setting": "[1]", "value": 1700, "unit": "nM"}, {"measurement": "Selectivity ratio", "setting": "[2]", "value": 2}, {"measurement": "Ki", "setting": "[3]", "value": 224, "unit": "nM"}, {"measurement": "Ki", "setting": "[4]", "value": 9.12, "unit": "nM"}, {"measurement": "Selectivity ratio", "setting": "[5]", "value": 25}]}
{"compound": "COc1cc2nc(N3CCN(C(=O)Cc4ccc5ccccc5c4)[C@H]4CCCC[C@H]43)nc(N)c2cc1OC", "values": [{"measurement": "pKb", "setting": "[6]", "value": 8.05}, {"measurement": "Kb", "setting": "[1]", "value": 135, "unit": "nM"}, {"measurement": "Selectivity ratio", "setting": "[2]", "value": 2}, {"measurement": "Ki", "setting": "[3]", "value": 17, "unit": "nM"}, {"measurement": "Ki", "setting": "[4]", "value": 1.17, "unit": "nM"}, {"measurement": "Selectivity ratio", "setting": "[5]", "value": 14}]}
{"compound": "COc1cc2nc(N3CCN(C(=O)C4COc5ccccc5O4)[C@H]4CCCC[C@H]43)nc(N)c2cc1OC", "note": "(single isomer, unassigned; (-)) [CYCLODOXAZOSIN]", "values": [{"measurement": "pKb", "setting": "[6]", "value": 8.61}, {"measurement": "Selectivity ratio", "setting": "[2]", "value": 3}]}
{"compound": "COc1cc2nc(N3CCN(C(=O)COc4c(OC)cccc4C(C)C)[C@H]4CCCC[C@H]43)nc(N)c2cc1OC", "values": [{"measurement": "Kb", "setting": "[1]", "value": 58.9, "unit": "nM"}, {"measurement": "Selectivity ratio", "setting": "[2]", "value": 3}, {"measurement": "Ki", "setting": "[3]", "value": 0.871, "unit": "nM"}, {"measurement": "Ki", "setting": "[4]", "value": 0.151, "unit": "nM"}, {"measurement": "Selectivity ratio", "setting": "[5]", "value": 6}]}
{"compound": "COc1cc2nc(N3CCN(C(=O)C(C)(C)C)[C@H]4CCCC[C@H]43)nc(N)c2cc1OC", "values": [{"measurement": "pKb", "setting": "[6]", "value": 8.26}, {"measurement": "Kb", "setting": "[1]", "value": 141, "unit": "nM"}, {"measurement": "Selectivity ratio", "setting": "[2]", "value": 0.5}, {"measurement": "Ki", "setting": "[3]", "value": 6.61, "unit": "nM"}, {"measurement": "Ki", "setting": "[4]", "value": 0.776, "unit": "nM"}, {"measurement": "Selectivity ratio", "setting": "[5]", "value": 9}]}
{"compound": "COc1cc2nc(N3CCN(C(C)=O)[C@@H]4CCCC[C@@H]43)nc(N)c2cc1OC", "values": [{"measurement": "Kb", "setting": "[1]", "value": 2.19, "unit": "nM"}, {"measurement": "Selectivity ratio", "setting": "[2]", "value": 20}, {"measurement": "Ki", "setting": "[3]", "value": 9.12, "unit": "nM"}, {"measurement": "Ki", "setting": "[4]", "value": 0.741, "unit": "nM"}, {"measurement": "Selectivity ratio", "setting": "[5]", "value": 12}]}
